Source: publication PMC12475083 (Scientific Reports, 2025)
Where two headings read alike, the source gives them in different places.

What was measured:
[1] = target: T1, hHDAC6 (Homo sapiens, UniProt Q9UBN7); test: biochemical
T1 sequence (Q9UBN7 1-1215): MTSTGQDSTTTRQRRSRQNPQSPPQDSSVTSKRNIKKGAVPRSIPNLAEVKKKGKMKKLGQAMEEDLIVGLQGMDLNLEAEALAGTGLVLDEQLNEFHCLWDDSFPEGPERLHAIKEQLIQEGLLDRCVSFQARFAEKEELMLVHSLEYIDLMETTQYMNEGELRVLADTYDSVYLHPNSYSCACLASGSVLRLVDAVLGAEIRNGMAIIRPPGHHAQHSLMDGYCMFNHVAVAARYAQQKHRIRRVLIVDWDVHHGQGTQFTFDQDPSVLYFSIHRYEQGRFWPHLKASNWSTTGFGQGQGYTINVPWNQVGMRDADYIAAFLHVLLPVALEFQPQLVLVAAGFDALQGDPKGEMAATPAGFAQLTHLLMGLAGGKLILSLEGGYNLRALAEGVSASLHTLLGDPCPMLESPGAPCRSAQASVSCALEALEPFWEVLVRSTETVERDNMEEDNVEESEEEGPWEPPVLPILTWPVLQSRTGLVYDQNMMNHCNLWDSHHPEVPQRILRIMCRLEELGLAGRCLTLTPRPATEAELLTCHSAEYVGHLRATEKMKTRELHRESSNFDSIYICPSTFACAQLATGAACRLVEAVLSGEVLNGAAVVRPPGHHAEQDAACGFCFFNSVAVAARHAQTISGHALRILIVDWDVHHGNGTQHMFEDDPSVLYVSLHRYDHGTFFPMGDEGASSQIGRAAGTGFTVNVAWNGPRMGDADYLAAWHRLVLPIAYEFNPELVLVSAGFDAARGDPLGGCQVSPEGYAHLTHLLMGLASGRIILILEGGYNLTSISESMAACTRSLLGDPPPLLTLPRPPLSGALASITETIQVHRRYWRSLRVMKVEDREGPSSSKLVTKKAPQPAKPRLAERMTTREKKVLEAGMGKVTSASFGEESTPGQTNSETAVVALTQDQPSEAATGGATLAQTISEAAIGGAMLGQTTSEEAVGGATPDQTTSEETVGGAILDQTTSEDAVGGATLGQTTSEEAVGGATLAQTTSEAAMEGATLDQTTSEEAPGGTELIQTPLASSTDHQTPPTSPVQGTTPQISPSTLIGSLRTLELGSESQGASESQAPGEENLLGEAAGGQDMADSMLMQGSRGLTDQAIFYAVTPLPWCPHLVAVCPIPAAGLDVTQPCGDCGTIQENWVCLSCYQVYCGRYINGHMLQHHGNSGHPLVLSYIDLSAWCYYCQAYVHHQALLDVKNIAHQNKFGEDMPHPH

[2] = tested on: KB (epidermal carcinoma); test: Cytotoxicity, WST-8 cell viability; type: cell-based, human; details: read-out: Cancer cell lines IC50 KB
Procedure, shortened: (§1)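 Cells were seeded at 10,000 cells/well and grown for 24 h. Test compounds were dissolved in DMSO, diluted in medium and added at 80, 40, 20 and 10 µM. Cells were then incubated for 48 h. Viability was read with WST-8 plus 1-methoxy PMS as formazan absorbance at 450 nm. Controls were doxorubicin (positive) and 0.25% DMSO (vehicle). IC50 came from concentration-response curves, mean ± SD (n = 3).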

[3] = tested on: BT-549 (breast carcinoma); test: Cytotoxicity, WST-8 cell viability; type: cell-based, human; details: read-out: Cancer cell lines IC50 BT-549
Procedure, shortened: as §1

[4] = target: hHDAC1 (Homo sapiens, UniProt Q13547); test: biochemical; type: biochemical; details: for hHDAC1 % @1 µM: inhibitor at 1 µM; for hHDAC1 % @10 µM: inhibitor at 10 µM
[5] = tested on: SK-MEL (melanoma); test: Cytotoxicity, WST-8 cell viability; type: cell-based, human; details: read-out: Cancer cell lines IC50 SK-MEL
Procedure, shortened: as §1

[6] = tested on: Vero kidney cells; test: Cytotoxicity, WST-8 cell viability, non-cancer kidney cells; type: cell-based; details: read-out: Kidney cells IC50 Vero
Procedure, shortened: as §1

[7] = target: T2, hHDAC8 (Homo sapiens, UniProt Q9BY41); test: biochemical; type: biochemical; details: for hHDAC8 % @1 µM: inhibitor at 1 µM; for hHDAC8 % @10 µM: inhibitor at 10 µM
T2 sequence (Q9BY41 1-377): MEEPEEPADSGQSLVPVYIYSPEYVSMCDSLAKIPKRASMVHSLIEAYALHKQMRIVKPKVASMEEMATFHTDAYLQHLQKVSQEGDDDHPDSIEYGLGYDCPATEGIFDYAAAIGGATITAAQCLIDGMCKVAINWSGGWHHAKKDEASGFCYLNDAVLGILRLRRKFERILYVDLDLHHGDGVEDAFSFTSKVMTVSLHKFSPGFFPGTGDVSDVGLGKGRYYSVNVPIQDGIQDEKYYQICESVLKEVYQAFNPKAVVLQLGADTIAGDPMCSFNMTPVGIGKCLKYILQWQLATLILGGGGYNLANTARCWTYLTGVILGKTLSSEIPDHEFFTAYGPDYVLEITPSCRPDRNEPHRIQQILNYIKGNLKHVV

[8] = tested on: SK-OV-3 (ovarian carcinoma); test: Cytotoxicity, WST-8 cell viability; type: cell-based, human; details: read-out: Cancer cell lines IC50 SK-OV-3
Procedure, shortened: as §1

[9] = target: T3, drHDAC10 (Danio rerio, UniProt F1QCV2); test: Enzymatic in vitro HDAC10 inhibition assay; type: biochemical, zebrafish
T3 sequence (F1QCV2 1-675): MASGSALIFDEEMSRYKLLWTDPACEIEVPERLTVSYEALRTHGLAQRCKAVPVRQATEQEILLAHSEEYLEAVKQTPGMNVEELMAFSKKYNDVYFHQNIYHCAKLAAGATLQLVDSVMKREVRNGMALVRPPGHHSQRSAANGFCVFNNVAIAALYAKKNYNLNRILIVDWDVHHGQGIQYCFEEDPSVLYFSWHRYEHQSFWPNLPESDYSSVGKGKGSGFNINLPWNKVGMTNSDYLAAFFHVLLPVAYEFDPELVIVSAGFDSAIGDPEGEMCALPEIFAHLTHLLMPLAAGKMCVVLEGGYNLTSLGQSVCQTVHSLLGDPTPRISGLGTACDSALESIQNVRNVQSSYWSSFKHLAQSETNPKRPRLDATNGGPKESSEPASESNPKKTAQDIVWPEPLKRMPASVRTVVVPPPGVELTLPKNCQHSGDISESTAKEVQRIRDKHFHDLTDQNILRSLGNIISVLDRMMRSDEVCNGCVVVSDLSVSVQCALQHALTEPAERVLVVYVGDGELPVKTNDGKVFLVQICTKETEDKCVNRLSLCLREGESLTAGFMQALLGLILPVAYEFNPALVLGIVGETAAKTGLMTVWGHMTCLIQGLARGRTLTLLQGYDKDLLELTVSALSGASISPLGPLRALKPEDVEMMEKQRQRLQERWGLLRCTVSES
Procedure, shortened: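 Recombinant wild-type drHDAC10 (5 nM final) was preincubated 5 min with test compound at various concentrations in 20 mM HEPES pH 7.4 with 0.5 mg/mL BSA. The reaction was started with 50 µM Ac-spermidine-AMC and incubated 25 min at 25 °C. A stop solution containing 16 mM NDA derivatized the released primary amine. Fluorescence was read at λex 330 nm and λem 390 nm.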

[10] = tested on: LLC-PK1 kidney cells; test: Cytotoxicity, WST-8 cell viability, non-cancer kidney cells; type: cell-based; details: read-out: Kidney cells IC50 LLC-PK1; 48 h incubation, mean ± SD (n = 3)
Procedure, shortened: as §1

[11] = Chlorocebus sabaeus, Vero, 48 h
[12] = read-out: hHDAC6 IC50, recombinant human HDAC6
[13] = 48 h incubation, mean ± SD (n = 3)
[14] = read-out: IC50 drHDAC10 ± SD, zebrafish HDAC10, recombinant wild type

Sequence of hHDAC1 (Q13547 whole entry): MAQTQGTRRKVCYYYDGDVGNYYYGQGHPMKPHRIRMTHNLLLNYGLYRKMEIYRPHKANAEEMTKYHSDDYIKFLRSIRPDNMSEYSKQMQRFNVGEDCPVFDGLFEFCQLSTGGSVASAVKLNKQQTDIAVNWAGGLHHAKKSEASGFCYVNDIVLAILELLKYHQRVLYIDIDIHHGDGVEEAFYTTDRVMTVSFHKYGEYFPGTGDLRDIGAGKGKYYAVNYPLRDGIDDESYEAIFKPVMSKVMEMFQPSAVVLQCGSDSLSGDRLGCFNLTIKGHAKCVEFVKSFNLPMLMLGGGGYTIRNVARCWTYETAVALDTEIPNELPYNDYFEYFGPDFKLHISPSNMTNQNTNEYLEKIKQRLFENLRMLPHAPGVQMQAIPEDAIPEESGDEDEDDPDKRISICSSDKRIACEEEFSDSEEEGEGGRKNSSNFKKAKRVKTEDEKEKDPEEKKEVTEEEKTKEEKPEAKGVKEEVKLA

Row | SMILES | IC50 [1] [µM] | IC50 [7] [µM] | IC50 [9] [µM] | hHDAC1 % @1 µM [4] [%] | hHDAC1 % @10 µM [4] [%] | hHDAC8 % @1 µM [7] [%] | hHDAC8 % @10 µM [7] [%] | IC50 ([2]; Homo sapiens, 48 h) [µM] | IC50 ([3]; Homo sapiens, BT-549, 48 h) [µM] | IC50 ([5]; Homo sapiens, 48 h) [µM] | IC50 [6, 11] [µM] | IC50 ([8]; Homo sapiens, SK-OV-3, 48 h) [µM] | also measured
1 | O=C(NO)c1ccc(CNCc2c[nH]c3ccccc23)cc1 [Compound 2a, 4-((((1H-indol-3-yl)methyl)amino)methyl)-N-hydroxybenzamide] | 0.037 ± 0.002 | 0.35 ± 0.02 | 0.00041 ± 2e-05 | – | – | – | – | 72.8 ± 2.4 | > 80 | > 80 | 62.6 ± 2.39 | 61 ± 14.4 | IC50 [4]: 4.5 ± 0.2 µM; selectivity of HDAC10 over HDAC6 ([9]; ratio of HDAC6 to HDAC10 IC50): approximately 90 fold
2 | O=C(NO)c1ccc(N2CCN(Cc3c[nH]c4ccccc34)CC2)cc1 [Compound 2b, 4-(4-((1H-indol-3-yl)methyl)piperazin-1-yl)-N-hydroxybenzamide] | 0.073 ± 0.003 | 0.074 ± 0.006 | 0.002 ± 0.0001 | 48.4 | 90.6 | – | – | 12.1 ± 1.41 | 16.8 ± 3.63 | 26 ± 3.62 | 5.99 ± 0.4 | 11.4 ± 4.04 | –
3 | Cc1ccc(S(=O)(=O)n2cc(CNCc3ccc(C(=O)NO)cc3)c3ccccc32)cc1 [Compound 2c, N-hydroxy-4-((((1-tosyl-1H-indol-3-yl)methyl)amino)methyl) benzamide] | – | – | – | 22.2 | 72.8 | 65.1 | 97.3 | – | – | – | – | – | IC50 [1, 12]: 0.051 ± 0.005 µM; IC50 [2, 13]: 20.2 ± 0.32 µM; IC50 [3, 13]: 16.5 ± 0.32 µM; IC50 [5, 13]: 15.1 ± 0.94 µM; IC50 [6, 13]: 21.4 ± 1.27 µM; IC50 [8, 13]: 21.4 ± 1.89 µM; IC50 [9, 14]: 0.0045 ± 0.0003 µM; reduction in HDAC10 inhibitory activity compared to compound 2a ([9]; tosyl analogue vs compound 2a): ~10 fold; IC50 [10]: 16.6 ± 3.93 µM
4 | Cc1ccc(S(=O)(=O)n2cc(CNc3ccc(C(=O)NO)cc3)c3ccccc32)cc1 [Compound 2d, N-hydroxy-4-(((1-tosyl-1H-indol-3-yl)methyl)amino)benzamide] | 0.053 ± 0.005 | – | 0.29 ± 0.06 | 1.3 | 38.9 | 49.2 | 98.9 | 13.3 ± 0.33 | 11.4 ± 0.16 | 8.38 ± 2.11 | 50.5 ± 9.74 | 12.6 ± 0.98 | –
5 | Cc1ccc(S(=O)(=O)n2cc(CN3CCN(c4ccc(C(=O)NO)cc4)CC3)c3ccccc32)cc1 [Compound 2e, N-hydroxy-4-(4-((1-tosyl-1H-indol-3-yl)methyl)piperazin-1-yl)benzamide] | – | – | 0.075 ± 0.012 | 7.3 | 67.2 | 26.9 | 87.9 | 10 ± 0.7 | 9.71 ± 0.28 | 8.82 ± 0.7 | 13.2 ± 1.82 | 8.62 ± 0.42 | hHDAC6 % @1 µM ([1]; inhibitor at 1 µM): 35.3%; hHDAC6 % @10 µM ([1]; inhibitor at 10 µM): 95%; decrease in HDAC10 activity compared to unsubstituted counterpart compound 2b ([9]; tosyl analogue vs compound 2b): ~38 fold
6 | COc1cccc2c1C(=O)c1c(O)c3c(c(O)c1C2=O)C[C@@](O)(C(=O)CO)C[C@@H]3O[C@H]1C[C@H](N)[C@H](O)[C@H](C)O1 [Doxorubicin, reference compound] | – | – | – | – | – | – | – | 2.3 | 3.44 | 2.52 | > 11 | 2.01 | –

Second part, led by results:

Row | IC50 [1] [µM] | IC50 [7] [µM] | IC50 [9] [µM] | hHDAC1 % @1 µM [4] [%] | hHDAC1 % @10 µM [4] [%] | hHDAC8 % @1 µM [7] [%] | hHDAC8 % @10 µM [7] [%] | SMILES | IC50 ([2]; Homo sapiens, 48 h) [µM] | IC50 ([3]; Homo sapiens, BT-549, 48 h) [µM] | IC50 ([5]; Homo sapiens, 48 h) [µM] | IC50 [6, 11] [µM] | IC50 ([8]; Homo sapiens, SK-OV-3, 48 h) [µM] | also measured
7 | 0.0025 ± 0.0003 | 0.21 ± 0.01 | 0.11 ± 0.01 | – | – | – | – | O=C(NO)c1ccc(NCc2cnc3ccccc3c2)cc1 [Compound 2f, N-hydroxy-4-((quinolin-3-ylmethyl)amino)benzamide] | 9.72 ± 0.73 | 14.8 ± 2.65 | 15.2 ± 1.21 | 3.92 ± 0.24 | 10.9 ± 2.89 | –
8 | – | – | – | 32.1 | 79.4 | – | – | O=C(NO)c1ccc(N2CCN(Cc3cnc4ccccc4c3)CC2)cc1 [Compound 2g, N-hydroxy-4-{4-[(quinolin-3-yl)methyl]piperazin-1-yl}benzamide] | > 69 | > 69 | > 69 | 51 ± 1.95 | > 69 | IC50 [1, 12]: 0.13 ± 0.01 µM; IC50 ([7]; read-out: hHDAC8 IC50, recombinant human HDAC8): 0.3 ± 0.02 µM; IC50 [9, 14]: 0.011 ± 0.001 µM
9 | – | – | 0.05 ± 0.003 | 7.6 | 29.9 | 46.4 | 84 | CN1CCc2c(c3ccccc3n2Cc2ccc(C(=O)NO)cc2)C1 [Tubastatin A, reference compound] | – | – | – | – | – | –
